Results as given in ChEMBL document CHEMBL1129260, “Evaluation of the stability and animal biodistribution of gadolinium (III) benzylamine-derivatized diethylenetriaminepentaacetic acid” (J Med Chem, 1996).

How the values were obtained:
Settings in all cases: in vivo
Rattus norvegicus [1] = organism: Rattus norvegicus; assay: Biodistribution of Gd-LDTA (conjugated with mannose BSA) protein using [111In]- in mature female Sprague-Dawley rat blood after injecting for 24 hour.; type: ADME, organism-based
Method in brief: (§1)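 Conjugate of SCN-LDTPA with BSA, mannosylated BSA or galactosylated BSA (10 equiv chelate, pH 9 bicine, RT 24 h; FPLC-purified) was labelled with 340 μCi 111In acetate at pH 5.5 for 45 min. It was then gel-filtered (Biospin-6) and checked for purity by FPLC. Mature female Sprague-Dawley rats received 19 μg of conjugate. Four rats per time point (1, 4, 24, 48 h) were killed; blood, liver, bone, kidney and colon were taken and %ID/organ was calculated.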

Rattus norvegicus [2] = organism: Rattus norvegicus; assay: Biodistribution of Gd-LDTA (conjugated with galactose BSA) protein using [111In]- in mature female Sprague-Dawley rat bone after injecting for 96 hour.; type: ADME, organism-based, Bone element
Rattus norvegicus [3] = organism: Rattus norvegicus; assay: Biodistribution of Gd-LDTA (conjugated with galactose BSA) protein using [111In]- in mature female Sprague-Dawley rat colon after injecting for 48 hour.; type: ADME, organism-based; method in brief: as §1
Rattus norvegicus [4] = organism: Rattus norvegicus; assay: Biodistribution of Gd-LDTA (conjugated with galactose BSA) protein using [111In]- in mature female Sprague-Dawley rat liver after injecting for 48 hour.; type: ADME, organism-based; method in brief: as §1
Rattus norvegicus [5] = organism: Rattus norvegicus; assay: Biodistribution of Gd-LDTA (conjugated with galactose BSA) protein using [111In]- in mature female Sprague-Dawley rat colon after injecting for 24 hour.; type: ADME, organism-based; method in brief: as §1
Rattus norvegicus [6] = organism: Rattus norvegicus; assay: Biodistribution of In-LDTA protein using [111In]- in mature female Sprague-Dawley rat blood after injecting for 1 hour.; type: ADME, organism-based
Method in brief: (§2)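 SCN-LDTPA was coupled (pH 9 bicine, 24 h, RT) to BSA, mannosylated BSA or galactosylated BSA and FPLC-purified. The conjugate (400 μg) was labeled with 340 μCi 111In acetate at pH 5.5 for 45 min and gel-filtered. Mature female Sprague-Dawley rats received 19 μg of conjugate; four rats per time point. Blood, liver, bone, kidney and colon were taken and reported as %ID/organ.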

Rattus norvegicus [7] = organism: Rattus norvegicus; assay: Biodistribution of Gd-LDTA (conjugated with galactose BSA) protein using [111In]- in mature female Sprague-Dawley rat kidney after injecting for 96 hour.; type: ADME, organism-based
Rattus norvegicus [8] = organism: Rattus norvegicus; assay: Biodistribution of Gd-DTA (conjugated with BSA)protein using [111In]- in mature female Sprague-Dawley rat colon after injecting for 24 hour.; type: ADME, organism-based; method in brief: as §1
Rattus norvegicus [9] = organism: Rattus norvegicus; assay: Biodistribution of Gd-LDTA (conjugated with mannose BSA) protein using [111In]- in mature female Sprague-Dawley rat bone after injecting for 1 hour.; type: ADME, organism-based, Bone element; method in brief: as §1
Rattus norvegicus [10] = organism: Rattus norvegicus; assay: Biodistribution of In-LDTA (conjugated with mannoseBSA) protein using [111In]- in mature female Sprague-Dawley rat liver after injecting for 4 hour.; type: ADME, organism-based; method in brief: as §2
Rattus norvegicus [11] = organism: Rattus norvegicus; assay: Biodistribution of In-LDTA (conjugated with galactose BSA)protein using [111In]- in mature female Sprague-Dawley rat colon after injecting for 4 hour.; type: ADME, organism-based; method in brief: as §2
Rattus norvegicus [12] = organism: Rattus norvegicus; assay: Biodistribution of Gd-DTA (conjugated with BSA)protein using [111In]- in mature female Sprague-Dawley rat bone marrow after injecting for 1 hour.; type: ADME, organism-based
Rattus norvegicus [13] = organism: Rattus norvegicus; assay: Biodistribution of Gd-LDTA (conjugated with mannose BSA) protein using [111In]- in mature female Sprague-Dawley rat kidney after injecting for 48 hour.; type: ADME, organism-based
Rattus norvegicus [14] = organism: Rattus norvegicus; assay: Biodistribution of In-LDTA (conjugated with BSA) protein using [111In]- in mature female Sprague-Dawley rat bone after injecting for 4 hour.; type: ADME, organism-based, Bone element; method in brief: as §2
Rattus norvegicus [15] = organism: Rattus norvegicus; assay: Biodistribution of In-LDTA (conjugated with BSA) protein using [111In]- in mature female Sprague-Dawley rat colon after injecting for 1 hour.; type: ADME, organism-based; method in brief: as §2
Rattus norvegicus [16] = organism: Rattus norvegicus; assay: Biodistribution of Gd-DTA (conjugated with BSA)protein using [153Gd]- in mature female Sprague-Dawley rat bone marrow after injecting for 24 hour.
Rattus norvegicus [17] = organism: Rattus norvegicus; assay: Biodistribution of Gd-LDTA (conjugated with galactose BSA) protein using [111In]- in mature female Sprague-Dawley rat bone marrow after injecting for 24 hour.; type: ADME, organism-based
Rattus norvegicus [18] = organism: Rattus norvegicus; assay: Biodistribution of Gd-DTA (conjugated with BSA)protein using [111In]- in mature female Sprague-Dawley rat kidney after injecting for 96 hour.; type: ADME, organism-based
Rattus norvegicus [19] = organism: Rattus norvegicus; assay: Biodistribution of In-LDTA (conjugated with mannoseBSA)protein using [111In]- in mature female Sprague-Dawley rat blood after injecting for 1 hour.; type: ADME, organism-based; method in brief: as §2
Rattus norvegicus [20] = organism: Rattus norvegicus; assay: Biodistribution of In-LDTA (conjugated with galactose BSA)protein using [111In]- in mature female Sprague-Dawley rat liver after injecting for 1 hour.; type: ADME, organism-based; method in brief: as §2
Rattus norvegicus [21] = organism: Rattus norvegicus; assay: Biodistribution of Gd-LDTA (conjugated with mannose BSA) protein using [111In]- in mature female Sprague-Dawley rat colon after injecting for 96 hour.; type: ADME, organism-based
Rattus norvegicus [22] = organism: Rattus norvegicus; assay: Biodistribution of Gd-DTA (conjugated with BSA)protein using [153Gd]- in mature female Sprague-Dawley rat bone marrow after injecting for 48 hour.
Rattus norvegicus [23] = organism: Rattus norvegicus; assay: Biodistribution of Gd-DTA (conjugated with BSA)protein using [111In]- in mature female Sprague-Dawley rat liver after injecting for 1 hour.; type: ADME, organism-based; method in brief: as §1
Rattus norvegicus [24] = organism: Rattus norvegicus; assay: Biodistribution of Gd-LDTA (conjugated with galactose BSA) protein using [111In]- in mature female Sprague-Dawley rat kidney after injecting for 4 hour.; type: ADME, organism-based; method in brief: as §1
Rattus norvegicus [25] = organism: Rattus norvegicus; assay: Biodistribution of Gd-LDTA (conjugated with galactose BSA) protein using [111In]- in mature female Sprague-Dawley rat bone after injecting for 24 hour.; type: ADME, organism-based, Bone element; method in brief: as §1
Rattus norvegicus [26] = organism: Rattus norvegicus; assay: Biodistribution of In-LDTA (conjugated with BSA) protein using [111In]- in mature female Sprague-Dawley rat blood after injecting for 24 hour.; type: ADME, organism-based; method in brief: as §2
Rattus norvegicus [27] = organism: Rattus norvegicus; assay: Biodistribution of In-LDTA (conjugated with mannoseBSA) protein using [111In]- in mature female Sprague-Dawley rat liver after injecting for 24 hour.; type: ADME, organism-based; method in brief: as §2
Rattus norvegicus [28] = organism: Rattus norvegicus; assay: Biodistribution of Gd-LDTA (conjugated with galactose BSA) protein using [111In]- in mature female Sprague-Dawley rat bone marrow after injecting for 1 hour.; type: ADME, organism-based
Rattus norvegicus [29] = organism: Rattus norvegicus; assay: Biodistribution of Gd-DTA (conjugated with BSA)protein using [111In]- in mature female Sprague-Dawley rat blood after injecting for 1 hour.; type: ADME, organism-based; method in brief: as §1
Rattus norvegicus [30] = organism: Rattus norvegicus; assay: Biodistribution of In-LDTA (conjugated with galactose BSA)protein using [111In]- in mature female Sprague-Dawley rat kidney after injecting for 1 hour.; type: ADME, organism-based; method in brief: as §2
Rattus norvegicus [31] = organism: Rattus norvegicus; assay: Biodistribution of Gd-LDTA (conjugated with mannose BSA) protein using [111In]- in mature female Sprague-Dawley rat kidney after injecting for 4 hour.; type: ADME, organism-based
Rattus norvegicus [32] = organism: Rattus norvegicus; assay: Biodistribution of In-LDTA (conjugated with BSA) protein using [111In]- in mature female Sprague-Dawley rat bone after injecting for 48 hour.; type: ADME, organism-based, Bone element; method in brief: as §2
Rattus norvegicus [33] = organism: Rattus norvegicus; assay: Biodistribution of In-LDTA (conjugated with BSA)protein using [111In]- in mature female Sprague-Dawley rat colon after injecting for 48 hr.; type: ADME, organism-based; method in brief: as §2
Rattus norvegicus [34] = organism: Rattus norvegicus; assay: Biodistribution of Gd-LDTA (conjugated with galactose BSA) protein using [111In]- in mature female Sprague-Dawley rat bone marrow after injecting for 48 hour.; type: ADME, organism-based
Rattus norvegicus [35] = organism: Rattus norvegicus; assay: Biodistribution of In-LDTA (conjugated with galactose BSA)protein using [111In]- in mature female Sprague-Dawley rat bone after injecting for 1 hour.; type: ADME, organism-based, Bone element; method in brief: as §2
Rattus norvegicus [36] = organism: Rattus norvegicus; assay: Biodistribution of In-LDTA (conjugated with mannoseBSA) protein using [111In]- in mature female Sprague-Dawley rat bone after injecting for 24 hour.; type: ADME, organism-based, Bone element; method in brief: as §2

`Nc1ccc(CC(C(=O)O)N(CCN(CC(=O)O)CC(=O)O)CCN(CC(=O)O)CC(=O)O)cc1` (stereo unspecified) gave an ID/organ (Rattus norvegicus [1]) of 0.063%, an ID/organ (Rattus norvegicus [2]) of 9.55% and an ID/organ (Rattus norvegicus [3]) of 35.3%. For the same compound, the ID/organ (Rattus norvegicus [4]) was 34.8%, the ID/organ (Rattus norvegicus [5]) was 6.07% and the ID/organ (Rattus norvegicus [6]) was 61.3%. It also gave an ID/organ (Rattus norvegicus [7]) of 0.193%, an ID/organ (Rattus norvegicus [8]) of 2.83% and an ID/organ (Rattus norvegicus [9]) of 15.6%. The ID/organ (Rattus norvegicus [10]) was 87.6%, the ID/organ (Rattus norvegicus [11]) was 4.8% and the ID/organ (Rattus norvegicus [12]) was 1.19%. The ID/organ (Rattus norvegicus [13]) was 0.379%, the ID/organ (Rattus norvegicus [14]) was 19.1% and the ID/organ (Rattus norvegicus [15]) was 0.86%. It also gave an ID/organ (Rattus norvegicus [16]) of 3.07%, an ID/organ (Rattus norvegicus [17]) of 0.04% and an ID/organ (Rattus norvegicus [18]) of 2.73%. It also gave an ID/organ (Rattus norvegicus [19]) of 0.255%, an ID/organ (Rattus norvegicus [20]) of 99.7% and an ID/organ (Rattus norvegicus [21]) of 0.241%. For the same compound, the ID/organ (Rattus norvegicus [22]) was 2.46%, the ID/organ (Rattus norvegicus [23]) was 14.2% and the ID/organ (Rattus norvegicus [24]) was 0.105%. For the same compound, the ID/organ (Rattus norvegicus [25]) was 7.01%, the ID/organ (Rattus norvegicus [26]) was 10.8% and the ID/organ (Rattus norvegicus [27]) was 75.2%. It also gave an ID/organ (Rattus norvegicus [28]) of 0.031%, an ID/organ (Rattus norvegicus [29]) of 83.4% and an ID/organ (Rattus norvegicus [30]) of 0.0446%. It also gave an ID/organ (Rattus norvegicus [31]) of 0.542%, an ID/organ (Rattus norvegicus [32]) of 25.9% and an ID/organ (Rattus norvegicus [33]) of 5.52%. The ID/organ (Rattus norvegicus [34]) was 0.061%, the ID/organ (Rattus norvegicus [35]) was 0.227% and the ID/organ (Rattus norvegicus [36]) was 8.9%.
